Data on five compounds can be found in ChEMBL document CHEMBL3351780, “Novel hybrids of metronidazole and quinolones: synthesis, bioactive evaluation, cytotoxicity, preliminary antimicrobial mechanism and effect of metal ions on their transportation by human serum albumin” (Eur J Med Chem, 2014).

As usually defined, the MIC is the lowest concentration found to suppress growth. As a reminder, the solubility is the dissolved amount per volume that the medium holds. Higher therefore signals a readily soluble substance. Broadly, the logP is a log measure of how a compound divides between an organic and an aqueous phase. The low end stands for lower lipophilicity, the high end for higher lipophilicity. By pKa is commonly meant the pH at which an ionisable group is half protonated. A low value points to a group that gives up its proton readily.

Series [1] in a line: Antibacterial activity against Eberthella typhosa by two-fold serial dilution method. In kind it is functional. An outline of the steps:
(§1)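 MIC read as the lowest concentration giving complete growth inhibition. Two-fold serial dilutions were made in 96-well plates following NCCLS, giving a series down to 0.5 µg/mL (…32, 16, 8, 4, 2, 1, 0.5). Plates were inoculated and incubated at 37 °C for 24 h. A DMSO-with-inoculum control without drug was included. Growth was monitored visually and spectrophotometrically, in triplicate.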

The test system of series [2] is Bacillus spizizenii. Put plainly: Antibacterial activity against Bacillus subtilis ATCC 6633 by two-fold serial dilution method. The series is classed as functional. An outline of the steps:
(§2)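 Standard two-fold serial dilution in 96-well microtest plates following NCCLS. Top dilutions printed as 32, 16, 8, 4, 2, 1, 0.5 ug/mL. Wells inoculated and held at 37 °C for 24 h. Growth judged visually and by spectrophotometer, in triplicate. MIC is the lowest concentration giving complete growth inhibition.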

For series [3], the system named is Cyberlindnera jadinii. Put plainly: Antifungal activity against Candida utilis after 24 hrs by microbroth dilution method. The series is classed as functional. Particulars: Williopsis jadinii. Summed up: (§3)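 Spore suspension prepared in sterile distilled water from one-day-old cultures on Sabouraud agar, final 1-5 x 10^3 spores/mL. Compounds were serially diluted in RPMI 1640 to give eleven dilutions. Incubation at 35 °C for 24 h. Growth read visually and spectrophotometrically, in triplicate. MIC is the lowest concentration with complete inhibition.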
A general note: In broth dilution the organism is exposed to a series of concentrations in liquid medium.

Series [4] has as its system Pichia norvegensis. Put plainly: Antifungal activity against Candida mycoderma after 24 hrs by microbroth dilution method. In kind it is functional.
The subject of series [5] is Aspergillus flavus. Put plainly: Antifungal activity against Aspergillus flavus ATCC 96918 after 24 hrs by microbroth dilution method.
The subject of series [6] is Escherichia coli. Put plainly: Antibacterial activity against Escherichia coli DH52 by two-fold serial dilution method. In kind it is functional. Summed up: as §2
For series [7], the system named is Staphylococcus aureus. Put plainly: Antibacterial activity against methicillin-resistant Staphylococcus aureus N315 by two-fold serial dilution method. The series is classed as functional. An outline of the steps:
as §1

Series [8] has as its system Micrococcus luteus. Put plainly: Antibacterial activity against Micrococcus luteus by two-fold serial dilution method. The series is classed as functional. Summed up: as §2
Series [9] has as its system Staphylococcus aureus. Put plainly: Antibacterial activity against Staphylococcus aureus ATCC 25923 by two-fold serial dilution method. The series is classed as functional. An outline of the steps:
as §2

Series [10] in a line: Cytotoxicity against human A549 cells assessed as cell viability at 256 ug/ml after 24 hrs by CCK-8 assay. In kind it is cell-based. Particulars: read-out: Activity. Summed up:
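A549 cells were plated and allowed to attach for 24 h, then medium with the compound was added. The compound came from DMSO stocks diluted in medium to 8, 16, 32, 64, 128 and 256 µg/mL. Cells were kept at 37 °C in 5% CO2. Viability was read by CCK-8 absorbance at 450 nm against a drug-free control, three replicates.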

Series [11] deals with Shigella dysenteriae. Put plainly: Antibacterial activity against Shigella dysenteriae by two-fold serial dilution method. In kind it is functional. Summed up: as §1
Series [12] deals with Streptococcus pneumoniae. Put plainly: Antibacterial activity against Streptococcus pneumoniae by two-fold serial dilution method. The series is classed as functional. An outline of the steps:
as §2

The test system of series [13] is Saccharomyces cerevisiae. Put plainly: Antifungal activity against Saccharomyces cerevisiae after 24 hrs by microbroth dilution method. In kind it is functional. An outline of the steps: as §3
Series [14] has as its system Pseudomonas aeruginosa. Put plainly: Antibacterial activity against Pseudomonas aeruginosa by two-fold serial dilution method. The series is classed as functional. Summed up:
as §2

Series [15] concerns Candida albicans. Put plainly: Antifungal activity against Candida albicans ATCC 76615 after 24 hrs by microbroth dilution method. The series is classed as functional. Particulars: ATCC 76615, 24 h. An outline of the steps: as §3
The nature of series [16]: Aqueous solubility of the compound by UV-spectrophotometry. In kind it is physicochemical.
The nature of series [17]: Octanol-water partition co-efficient, log P of the compound by shake flask method. The series is classed as physicochemical.
Series [18] is described as follows: Dissociation constant, pKa of the compound by UV-spectroscopy. In kind it is physicochemical. Summed up:
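DMSO stock at 4.0 × 10^-3 mol/L added to 2 mL of buffer, then shaken 10 min at room temperature. Buffers were acetate (pH 4.0–5.0), MES (5.5–6.5), HEPES (7.0–8.0) and CHES (8.5–9.4), each from 500 mM stocks. Scans ran 210–400 nm and were normalized. Absolute differences from the acid spectrum were summed at 244 and 308 nm, plotted against pH and fitted to obtain pKa.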

Series [19] has as its system Calf thymus DNA. Put plainly: Binding affinity to calf thymus DNA by UV-vis spectroscopy. In kind it is nucleic-acid assay. Particulars: Bos taurus. Summed up:
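Calf thymus DNA held at a fixed concentration and titrated with increasing amounts of the compound. UV-vis absorption spectra were recorded at room temperature in 1.0 cm quartz cells, following the DNA band at 260 nm.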

Structures are written as SMILES. In brackets after ≈: the same amount, converted by molar mass. Activity calls are given as the source filed them. The rule behind the calls is not given here.

In the case of `CCOC(=O)c1cn(CC2CO2)c2cc(C(F)(F)F)ccc2c1=O` (racemic), the minimal inhibitory concentration (MIC) in series [1] was 2 µg/mL (≈ 5.86 µM); in series [2], 31 µg/mL (≈ 90.8 µM); in series [3] it was 512 µg/mL (≈ 1500 µM); in [4] it was 32 µg/mL (≈ 93.8 µM); in series [5] it was 512 µg/mL (≈ 1500 µM).

As for `Cc1ccc2c(c1)c(=O)c(C(=O)O)cn2CC(O)Cn1cnc([N+](=O)[O-])c1` (stereo not given), the MIC in [6] turned out to be 16 µg/mL (≈ 43 µM); in series [7] it was 8 µg/mL (≈ 21.5 µM); in series [8] it was 8 µg/mL (≈ 21.5 µM); in [1] it was 4 µg/mL (≈ 10.7 µM); in series [9], 0.5 µg/mL (≈ 1.34 µM); in series [2] it was 1 µg/mL (≈ 2.69 µM). In addition, the MIC in series [11] stood at 4 µg/mL (≈ 10.7 µM); in series [12], 32 µg/mL (≈ 85.9 µM); in series [3] it was 256 µg/mL (≈ 688 µM); in [4], 64 µg/mL (≈ 172 µM); in [13] it was 4 µg/mL (≈ 10.7 µM); in series [14] it was 1 µg/mL (≈ 2.69 µM). Further, in [15], the minimum inhibitory concentration (MIC) was 16 µg/mL (≈ 43 µM). In series [10], the viability at 24 h, 256 ug/ml is more than 83%.

Turning to `Cc1ccc2c(c1)c(=O)c(C(=O)O)cn2CC(O)Cn1c([N+](=O)[O-])cnc1C` (stereo not given), the MIC in series [6] was found to be 1 µg/mL (≈ 2.59 µM); in [7], 4 µg/mL (≈ 10.4 µM); in series [8], 1 µg/mL (≈ 2.59 µM); in series [1] it was 8 µg/mL (≈ 20.7 µM); in series [9], 8 µg/mL (≈ 20.7 µM); in series [2], 8 µg/mL (≈ 20.7 µM). In addition, the minimal inhibitory concentration (MIC) in series [11] is 8 µg/mL (≈ 20.7 µM); in series [12] it was 4 µg/mL (≈ 10.4 µM); in series [3] it was 512 µg/mL (≈ 1330 µM); in series [4], 256 µg/mL (≈ 663 µM); in series [13] it was 2 µg/mL (≈ 5.18 µM); in series [14], 2 µg/mL (≈ 5.18 µM). Further, the MIC in series [15] turned out to be 16 µg/mL (≈ 41.4 µM). In series [16], this compound had a solubility of 390 µg/mL (≈ 1010 µM). The viability at 24 h, 256 ug/ml in series [10] was more than 83%. The log partition coefficient (logP) in series [17] was -0.03. In [18], this compound registered a pKa of 6.43.

In the case of `CCn1cc(C(=O)O)c(=O)c2cc(F)c(N3CCNCC3)cc21` [NORFLOXACIN], the MIC in series [1] is 4 µg/mL (≈ 12.5 µM); in series [2], 1 µg/mL (≈ 3.13 µM); in series [12] it was 1 µg/mL (≈ 3.13 µM). Further, the result in series [19] was Active.

Regarding `CCOC(=O)c1cn(CC2CO2)c2c(F)cccc2c1=O` (racemic), the minimum inhibitory concentration (MIC) stood at 2 µg/mL (≈ 6.87 µM) in [1]; 32 µg/mL (≈ 110 µM) in series [2]; 512 µg/mL (≈ 1760 µM) in series [3]; 64 µg/mL (≈ 220 µM) in series [4]; 512 µg/mL (≈ 1760 µM) in series [5].
